In ChEMBL document CHEMBL2311528, “Synthesis of spirolactone-type diterpenoid derivatives from kaurene-type oridonin with improved antiproliferative effects and their apoptosis-inducing activity in human hepatoma Bel-7402 cells” (Eur J Med Chem, 2013):

What was measured:
Assay type in all cases: functional, cell-based
Bel-7402 = test: Antiproliferative activity against human Bel7402 cells assessed as growth inhibition by MTT assay
Summary of the method: (§1)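 Cells treated in triplicate over a range of concentrations at 37 °C in humidified 5% CO2. At 72 h, MTT (5 mg/mL) was added for 4 h, followed by DMSO solubilisation and OD at 490 nm. IC50 is the concentration giving 50% growth inhibition, reported as mean ± S.D. of three independent experiments.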

[1] = Antiproliferative activity against human CaEs17 cells assessed as growth inhibition by MTT assay; summary of the method: as §1
MGC-803 = test: Antiproliferative activity against human MGC803 cells assessed as growth inhibition by MTT assay; summary of the method: as §1
K562 = test: Antiproliferative activity against human K562 cells assessed as growth inhibition by MTT assay
Summary of the method: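 K562 cells in log phase seeded at 5 × 10⁴ cells/mL and treated in triplicate across a 0.39–100 range. Cultures were kept at 37 °C in humidified 5% CO2. At 72 h, MTT (5 mg/mL) was added for 4 h, formazan was dissolved in DMSO, and OD was read at 490 nm. IC50 is the concentration giving 50% growth inhibition, reported as mean ± S.D. of three independent experiments.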

Row | Structure (SMILES) | IC50 (Bel-7402) [nM] | IC50 (MGC-803) [nM] | IC50 (K562) [nM] | IC50 [1] [nM]
1 | C=C1C(=O)[C@@]23C(=O)OC[C@]4([C@@H](OC(C)=O)CCC(C)(C)[C@H]4C=O)[C@@H]2CC[C@H]1[C@H]3OC(=O)c1ccccc1 | 3050 | 2180 | 1400 | 1990
2 | C=C1C(=O)[C@@]23C(=O)OC[C@]4([C@@H](OC(C)=O)CCC(C)(C)[C@H]4C=O)[C@@H]2CC[C@H]1[C@H]3OC(=O)CC | 3780 | 3220 | 1500 | 2770

Second part, led by results:

Row | IC50 (Bel-7402) [nM] | IC50 (MGC-803) [nM] | IC50 (K562) [nM] | Structure (SMILES) | IC50 [1] [nM]
3 | 2090 | 1900 | 1310 | C=C1C(=O)[C@@]23C(=O)OC[C@]4([C@@H](OC(C)=O)CCC(C)(C)[C@H]4C=O)[C@@H]2CC[C@H]1[C@H]3OC(=O)c1ccc(C)cc1 | 1830
4 | 2470 | 2530 | 1920 | C=C1C(=O)[C@@]23C(=O)OC[C@]4([C@@H](OC(C)=O)CCC(C)(C)[C@H]4C=O)[C@@H]2CC[C@H]1[C@H]3OC(=O)c1ccc(OC)cc1 | 1960
5 | 1740 | 1980 | 1140 | C=C1C(=O)[C@@]23C(=O)OC[C@]4([C@@H](OC(C)=O)CCC(C)(C)[C@H]4C=O)[C@@H]2CC[C@H]1[C@H]3OC(=O)c1ccc([N+](=O)[O-])cc1 | 1600
